MC4R antag cAMP: blocks human MC4R cAMP signaling; AID 540295; actives 0.48% (n = 360,000); inhibition, % at 6.5 µM; P32245; MC4R-expressing cells, MTII-stimulated cAMP, LANCE TR-FRET;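 active = inhibition above its plate's cutoff, the mean of tested wells on that plate plus 3 SD, cut at about 29% in these data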
Target sequence (P32245 whole entry, looked up): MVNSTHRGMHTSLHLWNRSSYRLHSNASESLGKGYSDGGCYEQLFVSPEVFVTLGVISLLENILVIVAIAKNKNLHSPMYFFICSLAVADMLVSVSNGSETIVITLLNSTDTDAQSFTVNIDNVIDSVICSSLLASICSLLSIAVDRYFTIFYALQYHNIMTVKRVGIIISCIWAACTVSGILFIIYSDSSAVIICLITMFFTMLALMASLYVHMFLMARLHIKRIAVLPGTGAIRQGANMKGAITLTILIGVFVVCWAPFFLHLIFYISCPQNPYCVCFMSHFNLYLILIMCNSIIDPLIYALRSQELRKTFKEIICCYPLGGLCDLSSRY
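System – human MC4R-expressing U2OS cells · Also added – Melanotan II · Dosing – one concentration, 6.5 µM nominal · Timing – 30-min compound, 1-h challenge, 1-h detection, room temperature · Measured by – Eu-cAMP/anti-cAMP TR-FRET, emission 671 nm · Replicates – singlicate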
NALP3 yeast inh: inhibitors of NALP3 inflammasome in yeast; Yeast reconstituted NLRP3/ASC/caspase-1, beta-gal luminescence, 24 h; inhibition, % at 10 µM; AID 2825; actives 0.39% (n = 330,000);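 active = inhibition of 50% or more; inactive = inhibition below 50%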
MC4R ag barr: agonists of human melanocortin 4 receptor (MC4R) beta-arrestin | P32245 | U2OS MC4R beta-arrestin complementation, luminescence; percent of melanotan II response, DMSO zero | activation, % at 8.9 µM | actives 0.98% (n = 360,000);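 active = activation above a per-plate cutoff, the mean activation of sample wells on that plate plus 3 SD, cut at about 8% in these data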
TbMetRS inhib: blocks T. brucei methionyl-tRNA synthetase activity | purified T. brucei MetRS, ATP depletion, Kinase-Glo luminescence | inhibition, % at 11.9 µM | actives 0.4% (n = 360,000) | AID 624268;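 active = inhibition above a per-plate cutoff of the control wells' mean inhibition plus 3 SD, cut at about 5.5% in these data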
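Test system – parasite MetRS enzyme · Reagent – substrates ATP, L-methionine and bulk Escherichia coli tRNA · Doses – 11.9 µM compound single dose, 0.9% DMSO · Times – 15 min enzyme-compound preincubation, 2 h reaction, 10 min detection, 25 °C · Signal – Kinase-Glo luminescence, ATP depletion format · Controls – DMSO-only wells as low control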
A1 inh: inhibitors of the anti-apoptotic protein A1, read as caspase activation. MEF A1-2A-BIM cells, Caspase-Glo 3/7 luminescence, 3 h; percent of clofoctol response, vehicle zero. caspase activation, % (no concentration beside the values). actives 0.066% (n = 330,000). AID 2462;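 active = over half of replicate activation scores above 10%, or exactly half above 10 with the replicate mean above 10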
NALP1 inh: NALP1 inhibition | inhibition, % at 10 µM | S. cerevisiae NALP1/ASC/caspase-1 growth, X-gal OD620, 72 h | AID 2071 | actives 0.61% (n = 280,000); in the data active = inhibition mostly above about 24%, no sharp cut-off; inactive = mostly below about 32%
Hits are given with their value; – = inactive; ? = inconclusive; · = no result given. Most compounds without a hit are left out; they make up all but 2.5% or so of the library.

SMILES	MC4R antag cAMP	NALP3 yeast inh	MC4R ag barr	TbMetRS inhib	A1 inh	NALP1 inh
FC(F)(F)c1cccc(N2CCN(C(=S)NC3CCCC3)CC2)c1	–	–	8.3	–	–	–
O=C(Cc1ccc2c(c1)OCCO2)Nc1cc(Cl)ccc1N1CCOCC1	–	–	–	–	·	·
O=C(/C=C\c1cn(-c2ccccc2)nc1-c1ccc2c(c1)OCCO2)N1CCOCC1	–	–	8.5	–	–	–
CC1=NCCN1S(=O)(=O)c1c(C(C)C)cc(C(C)C)cc1C(C)C	–	–	–	–	–	28
CCn1c2ccccc2c2cc(NC(=O)CSc3nnnn3-c3ccccc3)ccc21	–	–	8.7	–	–	·
Fc1ccc(-c2nc3c(-c4ccc(Cl)cc4)cnn3cc2CCN2CCOCC2)cc1	–	–	8.8	–	–	–
O=C(CCS(=O)(=O)c1ccccc1)N(CCCN1CCOCC1)c1nc2ccc(F)cc2s1	–	–	–	–	5.3	·
CCOC(=O)c1ccc(Nc2nnc(C)c3ccccc23)cc1	–	–	–	–	–	–
Cc1ccc(-c2nnn(CC(=O)Nc3ccc(S(=O)(=O)N4CCC(C)CC4)cc3)n2)cc1	–	–	13	–	–	–
CCOc1ccccc1C(=O)N[C@H](C(=O)Nc1cc(S(=O)(=O)N(C)C)ccc1OC)C(C)C	–	–	–	–	–	24
CC(C)[C@@H]1CN=C(N)N1C[C@@H]1CCCN1C[C@H](C)N1C[C@@H](Cc2ccccc2)N(CCc2ccc(Cl)c(Cl)c2)C1=N	–	–	–	–	·	·
CCC(C)(C)C1CCC2(CC1)NC(=O)N(CC(=O)N(C)CCOc1ccc(Cl)cc1)C2=O (centres undefined)	–	–	–	–	·	·
Cc1ccccc1C(=O)Nc1nc(SCc2ccc(Cl)cc2)n[nH]1	–	–	8.7	–	?	–
COc1ccc(NC(=O)/C(Cl)=C(/Cl)S(=O)Cc2ccccc2)cn1 (centres undefined)	–	–	–	–	–	–
Cc1nnc2n(-c3ccccc3)c(=O)c3c4c(sc3n12)COC(C)(C)C4	–	–	–	–	–	–
N/C(=N\OC(=O)c1ccccc1Br)c1ccc([N+](=O)[O-])cc1	–	–	8.6	–	–	–
CCOC(=O)c1c(N)nn(C(=O)C(C)C)c1-c1ccccc1	–	–	–	–	–	37.5
CCOC(=O)c1nc(C)nc(Sc2n[nH]c(-c3ccc(C(C)(C)C)cc3)n2)c1C	–	–	9.3	–	–	–
c1cc(CCCc2ccncc2)ccn1	–	–	–	–	–	·
CC(C)NCC(O)Cn1c2c(c3ccccc31)CCc1c-2cnn1-c1ccccc1 (centres undefined)	–	–	–	–	–	22
O=C(Nc1ccsc1C(=O)NC1CCCCC1)c1ccc(F)cc1	–	–	12	–	–	–
COc1ccc(N=Cc2ccc[nH]2)cc1	–	–	–	–	–	36.0
Cn1c(SCC(=O)NC2CCCCC2)nnc1-c1ccccc1O	–	–	–	–	–	–
CCCCCC(=O)Nc1ccc(C(=O)CN2C(=O)NC3(CCCCCC3)C2=O)cc1	–	–	–	–	–	·
Cc1ccc(OCCCN2CCOCC2)cc1	–	–	–	–	–	–
SMILES	MC4R antag cAMP	NALP3 yeast inh	MC4R ag barr	TbMetRS inhib	A1 inh	NALP1 inh
Cc1ccc(C(=O)OCC(=O)NC(C)C)cc1S(=O)(=O)N1CCOCC1	–	–	–	–	–	23.8
CCC(=Nc1ccccc1OC)C1=C(O)CC(c2ccccc2)CC1=O (centres undefined)	–	–	–	–	–	–
CCOc1ccccc1CN1CCN(Cc2nc3c(s2)CCCC3)CC1CCO (centres undefined)	–	–	–	–	–	35
Cc1cc(C(=O)NCC(C)C)c2ccccc2n1	–	–	–	–	–	–
COc1cc(/C=C/C(C)=NNc2ccccc2)ccc1O	–	·	–	–	·	·
CC1(CCc2ccccc2)NC(=O)N(CC(=O)Nc2c(F)cccc2F)C1=O (centres undefined)	–	–	–	–	–	·
COC(=O)c1cc(C(=O)OCC(=O)N2CCCCC2)cc([N+](=O)[O-])c1	–	–	–	–	–	·
O=C(Nc1ccn(CCCNCc2cccc3ccccc23)c(=O)n1)OCc1ccccc1	–	·	–	–	·	·
OC(CNCCC(c1ccccc1)c1ccccc1)COc1ccccc1 (centres undefined)	–	–	25	–	–	33
